Results filed as inconclusive are left out. Active and inactive are the calls of the source.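 How the source made its calls: active means fitted curve crosses -35% change at a dose up to twice the top valid dose; inconclusive means flat fit showing 30 to 70% drop, or poor fit; inactive means the rest, including rises or flat curves.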

A short description of the experiment: P. aeruginosa growth delay under iron chelation, dose response, whole organism, absorbance 405 nm, EDDHA, dry powder, set 5 (AID 624070). The following applies: P. aeruginosa ATCC 15692 + EDDHA, A405, 24-30 h; series mostly up to 120 µM; activity change, negative = inhibition: at the top concentration. The method, boiled down:
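Assay system: P. aeruginosa ATCC 15692 cells | Quantity: Final OD600 0.0000005 bacteria | Medium: Succinate M9 minimal growth medium, pH 7.0 | Probe or stimulus: Iron chelator EDDHA at 2 µM final | Schedule: Bacterial growth with compound for 24–30 h at 37 °C | Technique: 405 nm absorbance, pyoverdine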
Regarding `N#CC(c1ccc(F)cc1)c1cccc(Cl)n1` (stereo not drawn), the “activity change, negative = inhibition” value is -11% (inactive).

Take `CCCCC(C#N)c1ccc(Cl)cn1` (stereo not drawn): the “activity change, negative = inhibition” value was -3.36% (inactive).

In the case of `COCCC(C#N)c1ccc(F)cc1` (stereo not drawn), the “activity change, negative = inhibition” value is -34.9% (inactive).

In the case of `CCCCC(C#N)c1ccc(Cl)cc1` (stereo not drawn), the “activity change, negative = inhibition” value is -27.5% (inactive).

For the molecule `N#CC(c1ccc(Cl)cc1)N1CCCC1` (stereo not drawn), the “activity change, negative = inhibition” value is -32.5% (inactive).

In the case of `COCCOCCC(C#N)c1ccc(F)cc1` (stereo not drawn), the “activity change, negative = inhibition” value is -20.3% (inactive).

Take `N#CC1c2ccc(Cl)cc2CCc2cccnc21` (stereo not drawn): the “activity change, negative = inhibition” value was -18.7% (inactive).

For the molecule `CN(C)CCCC(C#N)c1ccc(Cl)cc1` (stereo not drawn), the “activity change, negative = inhibition” value was -9.81% (inactive).

Regarding `N#Cc1cccc(C(C#N)c2ccc(F)cc2)n1` (stereo not drawn), the “activity change, negative = inhibition” value was -55.9% [at 42 µM] (inactive).

On to `CCCCC(C#N)c1ccccn1` (stereo not drawn), for which the “activity change, negative = inhibition” value was -2.51% (inactive).

`CCCCC(C#N)c1ccc(F)cn1` (stereo not drawn): the “activity change, negative = inhibition” value was -1% (inactive).

For `CCCCC(C#N)c1ccc(F)cc1` (stereo not drawn), the “activity change, negative = inhibition” value is -7.51% (inactive).

Consider `N#CC(c1ccc(C(F)(F)F)c(Cl)n1)c1ccccc1OC(F)(F)F` (stereo not drawn), for which the “activity change, negative = inhibition” value is -11.5% (inactive).

Consider `COCCOCCC(C#N)c1ccc(Cl)cc1` (stereo not drawn), for which the “activity change, negative = inhibition” value is -0.54% (inactive).

As to `COCCNC(C#N)c1ccc(Cl)cc1` (stereo not drawn), the “activity change, negative = inhibition” value is -5.05% (inactive).

With `Clc1ccc(C(c2cccc(Cl)n2)c2nn[nH]n2)cc1` (stereo not drawn), the “activity change, negative = inhibition” value was 0.409% (inactive).

For the molecule `COCCC(C#N)c1ccc(Cl)cc1` (stereo not drawn), the “activity change, negative = inhibition” value was -9.4% (inactive).

`N#CC(c1ccc(Cl)cc1)c1ccccn1` (stereo not drawn): the “activity change, negative = inhibition” value was -20.5% (inactive).

The values are drawn from PubChem BioAssay AID624070 (Broad Institute, 2012).
